Source: ChEMBL document CHEMBL2069244 (Bioorg Med Chem Lett, 2012)
Active and inactive are the calls of the source. The rule behind the calls is not given here.

Experiments:
Mus musculus [1] = experiment: Anticonvulsant activity in mouse assessed as protection against maximal electroshock-induced seizures at 30 mg/kg, ip after 0.5 hrs; type: functional, organism-based; parameters: dose 30 mg/kg
Method in brief: (§1)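 Mice dosed ip in 30% polyethylene glycol. Corneas pretreated with 1% tetracaine, then 60 Hz alternating current (50 mA) applied for 0.2 s via corneal electrodes. Protection means absence of the hindlimb tonic extensor component. Scored as number protected/number tested.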

Mus musculus [2] = experiment: Anticonvulsant activity in mouse assessed as protection against maximal electroshock-induced seizures at 100 mg/kg, ip after 4 hrs; type: functional, organism-based; parameters: dose 100 mg/kg; method in brief: as §1
Mus musculus [3] = experiment: Anticonvulsant activity in mouse assessed as protection against maximal electroshock-induced seizures at 100 mg/kg, ip after 0.5 hrs; type: functional, organism-based; parameters: dose 100 mg/kg; method in brief: as §1
Mus musculus [4] = experiment: Anticonvulsant activity in mouse assessed as protection against maximal electroshock-induced seizures at 300 mg/kg, ip after 0.5 hrs; type: functional, organism-based; parameters: dose 300 mg/kg; method in brief: as §1
Mus musculus [5] = experiment: Anticonvulsant activity in mouse assessed as protection against maximal electroshock-induced seizures at 300 mg/kg, ip after 4 hrs; type: functional, organism-based; parameters: dose 300 mg/kg; method in brief: as §1
Mus musculus [6] = experiment: Anticonvulsant activity in mouse assessed as protection against maximal electroshock-induced seizures at 30 mg/kg, ip after 0.25 hrs; type: functional, organism-based; parameters: dose 30 mg/kg; method in brief: as §1
Mus musculus [7] = experiment: Anticonvulsant activity in mouse assessed as protection against maximal electroshock-induced seizures at 30 mg/kg, ip after 1 hr; type: functional, organism-based; parameters: dose 30 mg/kg; method in brief: as §1
Mus musculus [8] = experiment: Anticonvulsant activity in mouse assessed as protection against maximal electroshock-induced seizures at 30 mg/kg, ip after 2 hrs; type: functional, organism-based; parameters: dose 30 mg/kg; method in brief: as §1
Mus musculus [9] = experiment: Anticonvulsant activity in mouse assessed as protection against maximal electroshock-induced seizures at 30 mg/kg, ip after 4 hrs; type: functional, organism-based; parameters: dose 30 mg/kg; method in brief: as §1
Mus musculus [10] = experiment: Anticonvulsant activity in mouse assessed as protection against maximal electroshock-induced seizures at 30 mg/kg, ip after 6 hrs; type: functional, organism-based; parameters: dose 30 mg/kg; method in brief: as §1
Mus musculus [11] = experiment: Anticonvulsant activity in mouse assessed as protection against subcutaneous pentylenetetrazole-induced seizures at 30 mg/kg, ip after 0.5 hrs; type: functional, organism-based; parameters: dose 30 mg/kg
Mus musculus [12] = experiment: Anticonvulsant activity in mouse assessed as protection against subcutaneous pentylenetetrazole-induced seizures at 100 mg/kg, ip after 0.5 hrs; type: functional, organism-based; parameters: dose 100 mg/kg
Mus musculus [13] = experiment: Anticonvulsant activity in mouse assessed as protection against subcutaneous pentylenetetrazole-induced seizures at 300 mg/kg, ip after 0.5 hrs; type: functional, organism-based; parameters: dose 300 mg/kg
Mus musculus [14] = experiment: Anticonvulsant activity in mouse assessed as protection against subcutaneous pentylenetetrazole-induced seizures at 30 mg/kg, ip after 4 hrs; type: functional, organism-based; parameters: dose 30 mg/kg
Mus musculus [15] = experiment: Anticonvulsant activity in mouse assessed as protection against subcutaneous pentylenetetrazole-induced seizures at 100 mg/kg, ip after 4 hrs; type: functional, organism-based; parameters: dose 100 mg/kg
Mus musculus [16] = experiment: Anticonvulsant activity in mouse assessed as protection against subcutaneous pentylenetetrazole-induced seizures at 300 mg/kg, ip after 4 hrs; type: functional, organism-based; parameters: dose 300 mg/kg
Mus musculus [17] = experiment: Neurotoxicity in mouse at 30 mg/kg, ip after 0.5 hrs by 6Hz psychomotor seizure test; type: toxicity, organism-based; parameters: dose 30 mg/kg, route intraperitoneal; settings: in vivo
Method in brief: (§2)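 Mice dosed ip in 30% polyethylene glycol and placed on a rotorod at 6 rpm. An animal is scored toxic if it falls off three times within 1 min.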

Mus musculus [18] = experiment: Neurotoxicity in mouse at 30 mg/kg, ip after 4 hrs by 6Hz psychomotor seizure test; type: toxicity, organism-based; parameters: dose 30 mg/kg, route intraperitoneal; settings: in vivo; method in brief: as §2
Mus musculus [19] = experiment: Neurotoxicity in mouse at 100 mg/kg, ip after 0.25 hrs by 6Hz psychomotor seizure test; type: toxicity, organism-based; parameters: dose 100 mg/kg, route intraperitoneal; settings: in vivo; method in brief: as §2
Mus musculus [20] = experiment: Neurotoxicity in mouse at 100 mg/kg, ip after 0.5 hrs by 6Hz psychomotor seizure test; type: toxicity, organism-based; parameters: dose 100 mg/kg, route intraperitoneal; settings: in vivo; method in brief: as §2
Mus musculus [21] = experiment: Neurotoxicity in mouse at 100 mg/kg, ip after 1 hrs by 6Hz psychomotor seizure test; type: toxicity, organism-based; parameters: dose 100 mg/kg, route intraperitoneal; settings: in vivo; method in brief: as §2
Mus musculus [22] = experiment: Neurotoxicity in mouse at 100 mg/kg, ip after 2 hrs by 6Hz psychomotor seizure test; type: toxicity, organism-based; parameters: dose 100 mg/kg, route intraperitoneal; settings: in vivo; method in brief: as §2
Mus musculus [23] = experiment: Neurotoxicity in mouse at 100 mg/kg, ip after 4 hrs by 6Hz psychomotor seizure test; type: toxicity, organism-based; parameters: dose 100 mg/kg, route intraperitoneal; settings: in vivo; method in brief: as §2
Mus musculus [24] = experiment: Neurotoxicity in mouse at 100 mg/kg, ip after 6 hrs by 6Hz psychomotor seizure test; type: toxicity, organism-based; parameters: dose 100 mg/kg, route intraperitoneal; settings: in vivo; method in brief: as §2
Mus musculus [25] = experiment: Neurotoxicity in mouse at 300 mg/kg, ip after 4 hrs by 6Hz psychomotor seizure test; type: toxicity, organism-based; parameters: dose 300 mg/kg, route intraperitoneal; settings: in vivo; method in brief: as §2
Mus musculus [26] = experiment: Anticonvulsant activity in mouse assessed as protection against 32mA-induced seizure at 100 mg/kg, ip after 0.25 hrs by 6Hz psychomotor seizure test; type: functional, organism-based; parameters: dose 100 mg/kg
Method in brief: (§3)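 Mice dosed ip in 30% polyethylene glycol, then given a 6 Hz, 32 mA corneal stimulus. Animals lacking the minimal clonic phase and stereotyped automatistic behaviours count as protected. Data are number protected/number tested at each time after dosing.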

Mus musculus [27] = experiment: Anticonvulsant activity in mouse assessed as protection against 32mA-induced seizure at 100 mg/kg, ip after 0.5 hrs by 6Hz psychomotor seizure test; type: functional, organism-based; parameters: dose 100 mg/kg; method in brief: as §3
Mus musculus [28] = experiment: Anticonvulsant activity in mouse assessed as protection against 32mA-induced seizure at 100 mg/kg, ip after 1 hr by 6Hz psychomotor seizure test; type: functional, organism-based; parameters: dose 100 mg/kg; method in brief: as §3
Mus musculus [29] = experiment: Anticonvulsant activity in mouse assessed as protection against 32mA-induced seizure at 100 mg/kg, ip after 2 hrs by 6Hz psychomotor seizure test; type: functional, organism-based; parameters: dose 100 mg/kg; method in brief: as §3
Mus musculus [30] = experiment: Anticonvulsant activity in mouse assessed as protection against 32mA-induced seizure at 100 mg/kg, ip after 4 hrs by 6Hz psychomotor seizure test; type: functional, organism-based; parameters: dose 100 mg/kg; method in brief: as §3
Mus musculus [31] = experiment: Neurotoxicity in mouse at 300 mg/kg, ip after 0.5 hrs by 6Hz psychomotor seizure test; type: toxicity, organism-based; parameters: dose 300 mg/kg, route intraperitoneal; settings: in vivo; method in brief: as §2
Mus musculus [32] = experiment: Anticonvulsant activity in mouse assessed as protection against maximal electroshock-induced seizures at 100 mg/kg, ip after 0.25 hrs; type: functional, organism-based; parameters: dose 100 mg/kg; method in brief: as §1
Mus musculus [33] = experiment: Anticonvulsant activity in mouse assessed as protection against maximal electroshock-induced seizures at 100 mg/kg, ip after 1 hrs; type: functional, organism-based; parameters: dose 100 mg/kg; method in brief: as §1
Mus musculus [34] = experiment: Anticonvulsant activity in mouse assessed as protection against maximal electroshock-induced seizures at 100 mg/kg, ip after 2 hrs; type: functional, organism-based; parameters: dose 100 mg/kg; method in brief: as §1
Mus musculus [35] = experiment: Anticonvulsant activity in mouse assessed as protection against maximal electroshock-induced seizures at 100 mg/kg, ip after 6 hrs; type: functional, organism-based; parameters: dose 100 mg/kg; method in brief: as §1
Mus musculus [36] = experiment: Anticonvulsant activity in ip dosed mouse assessed as protection against 32mA-induced seizure measured after 0.25 to 0.5 hrs by 6Hz psychomotor seizure test
Mus musculus [37] = experiment: Anticonvulsant activity in mouse assessed as peak time to protect against electrically-induced seizure at 100 mg/kg, ip by 6Hz psychomotor seizure test; type: functional; settings: route intraperitoneal; method in brief: as §3
Mus musculus [38] = experiment: Protective index, ratio of TD50 for neurotoxicity in ip dosed mouse to ED50 for anticonvulsant activity in mouse by 6Hz psychomotor seizure test; type: functional
Method in brief: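 Mice dosed ip in 30% polyethylene glycol. TD50 comes from rotorod toxicity at 6 rpm (three falls in 1 min). ED50 comes from 6 Hz, 32 mA seizure protection. Both are from probit analysis with 95% confidence intervals, and the index is TD50/ED50.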

Compound	Activity (Mus musculus [1])	Activity (Mus musculus [2])	Activity (Mus musculus [3])	Activity (Mus musculus [4])	Activity (Mus musculus [5])	Activity (Mus musculus [9])	Activity (Mus musculus [11])	Activity (Mus musculus [12])	Activity (Mus musculus [13])	Activity (Mus musculus [14])	Activity (Mus musculus [15])	Activity (Mus musculus [16])	Activity (Mus musculus [17])	Activity (Mus musculus [18])	Activity (Mus musculus [19])	Activity (Mus musculus [20])	Activity (Mus musculus [23])	ED50 (Mus musculus [36]) [mg/kg]	Time (Mus musculus [37]) [h]	Ratio TD50/ED50 (Mus musculus [38])	also measured
CCCc1cc(C(O)C(F)(F)F)ccc1O (configuration not stated)	inactive	inactive	inactive	Active	Active	inactive	inactive	inactive	Active	inactive	inactive	inactive	Non-toxic	Non-toxic	Non-toxic	Non-toxic	Non-toxic	–	–	–	Activity (Mus musculus [6]): inactive; Activity (Mus musculus [7]): inactive; Activity (Mus musculus [8]): inactive; Activity (Mus musculus [10]): inactive; Activity (Mus musculus [21]): Non-toxic; Activity (Mus musculus [22]): Non-toxic; Activity (Mus musculus [24]): Non-toxic; Activity (Mus musculus [25]): Non-toxic
CCc1cc(C(O)C(F)(F)F)ccc1O (configuration not stated)	inactive	inactive	inactive	inactive	inactive	inactive	inactive	inactive	inactive	inactive	inactive	inactive	Non-toxic	Non-toxic	–	Non-toxic	Non-toxic	–	–	–	Activity (Mus musculus [26]): inactive; Activity (Mus musculus [27]): inactive; Activity (Mus musculus [28]): inactive; Activity (Mus musculus [29]): inactive; Activity (Mus musculus [30]): inactive; Activity (Mus musculus [31]): Non-toxic; Activity (Mus musculus [25]): Non-toxic
Cc1cc(C(O)C(F)(F)F)ccc1O (configuration not stated)	inactive	inactive	inactive	Active	Active	–	inactive	inactive	inactive	inactive	inactive	inactive	Non-toxic	Non-toxic	Non-toxic	Non-toxic	Non-toxic	–	–	–	Activity (Mus musculus [32]): inactive; Activity (Mus musculus [33]): inactive; Activity (Mus musculus [34]): inactive; Activity (Mus musculus [35]): inactive; Activity (Mus musculus [26]): inactive; Activity (Mus musculus [27]): inactive; Activity (Mus musculus [28]): Active; Activity (Mus musculus [29]): inactive; Activity (Mus musculus [30]): inactive; Activity (Mus musculus [21]): Non-toxic; Activity (Mus musculus [22]): Non-toxic; Activity (Mus musculus [24]): Non-toxic; Activity (Mus musculus [31]): Non-toxic; Activity (Mus musculus [25]): Non-toxic
CC(C)c1cccc(C(C)C)c1O [PROPOFOL]	–	–	–	–	–	–	–	–	–	–	–	–	–	–	–	–	–	38.6	–	–	–
CCCc1cc(C(O)C(F)(F)F)cc(Br)c1O (configuration not stated)	inactive	inactive	inactive	inactive	inactive	inactive	inactive	inactive	inactive	inactive	inactive	inactive	–	–	Non-toxic	Non-toxic	Non-toxic	–	–	–	Activity (Mus musculus [21]): Non-toxic; Activity (Mus musculus [22]): Non-toxic
CCC(C)c1cc(C(O)C(F)(F)F)cc(C(C)CC)c1O (configuration not stated)	–	–	–	–	–	–	–	–	–	–	–	–	–	–	–	–	–	73	–	–	–
CCC(C)c1cc(C(O)C(F)(F)F)ccc1O (configuration not stated)	inactive	inactive	inactive	Active	inactive	inactive	inactive	inactive	Active	inactive	inactive	inactive	–	–	–	–	–	53.9	0.5	1.6	–
CC(C)c1cc(C(O)C(F)(F)F)ccc1O (configuration not stated)	inactive	inactive	inactive	Active	Active	inactive	inactive	inactive	Active	inactive	inactive	Active	–	–	–	–	–	84.1	0.25	1.9	Activity (Mus musculus [32]): inactive; Activity (Mus musculus [33]): inactive; Activity (Mus musculus [34]): inactive; Activity (Mus musculus [35]): inactive
CCC(C)c1cc(C(O)C(F)(F)F)cc(Br)c1O (configuration not stated)	inactive	inactive	inactive	Active	inactive	inactive	inactive	inactive	inactive	inactive	inactive	inactive	–	–	–	–	–	–	0.5	1.7	Activity (Mus musculus [32]): inactive; Activity (Mus musculus [33]): inactive
CC(C)c1cc(C(O)C(F)(F)F)cc(Br)c1O (configuration not stated)	inactive	inactive	inactive	inactive	inactive	inactive	inactive	inactive	inactive	inactive	inactive	inactive	–	–	–	–	–	112	0.5	3.6	–
